From article PMC3244355 (Journal of the American Chemical Society, 2011) come the findings set out here.

Series [1] deals with HeLa cells. Put plainly: toxicity / cell viability of dye-treated cells. Particulars: cells treated for up to 6 h with 100 μM dye. The format is cell-based, human.
Series [2] is described as follows: chemical stability in aqueous buffer solution. The format is physicochemical. Particulars: pH 4–9, several days at ambient temperature. Put shortly: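 The test dye is held in aqueous buffer across pH 4–9 at ambient temperature for several days. Absorbance/emission properties are monitored, and the solution is checked for decomposition.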
The next series is described as follows: photophysical properties. Particulars: for λemi: excited at λmax. Format: physicochemical. Put shortly:
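Samples are prepared at 20 μM. Dye–inhibitor conjugate spectra are recorded in 1% DMSO/PBS, pH 7.4, at 25 °C with excitation at 405 nm. Tabulated dye entries are excited at their λmax. Absorption maximum, molar absorptivity, emission maximum and fluorescence quantum yield are reported.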

The next series in a line: solubility. Format: physicochemical. The following applies: variety of solvents.
For series [3], the system named is HeLa cells. The series is described as follows: membrane permeability and localization of free dyes, live-cell imaging. The format is cell-based, human. Particulars: living HeLa cells, 20 μM, 60 minutes, with AlexaFluor546-BSA endocytosis marker. Put shortly: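 Live HeLa cells are incubated for 1 h in 20 μM test dye, with 100 μg/mL AlexaFluor546-labeled BSA as a fluid-phase endocytosis marker. Cells are washed free of dye and imaged live by epifluorescence microscopy using a custom filter set matched to 395/500 excitation/emission. Merged images are used to compare dye distribution with marker-containing endosomal vesicles.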

[4] abbreviates: 1%DMSO/PBS pH 7.4, 20 μM sample.

On to `CC(C)=[N+]1N=C2C=CC(Br)=CN2[B-]1(F)F` [Compound 16, 6-Bromo-3,3-difluoro-2-(propan-2-ylidene)-2,3-dihydro-[1,2,4,3]triazaborolo[4,5-a]pyridin-2-ium-3-uide], for which the “toxicity / effects on cell viability” value with HeLa cells [1] was “no toxicity”. For the same molecule, the “chemical stability in aqueous buffer solution” value in series [2] is on record as “no decomposition in solution was evident”. Besides, the Φf in “photophysical properties” (setting [4]) is reported as 0.17; in the series “photophysical properties” (Acetone, 20 μM sample), 0.17; in “photophysical properties” (CH2Cl2, 20 μM sample), 0.22; in the series “photophysical properties” (MeOH, 20 μM sample) it was 0.21; in “photophysical properties” (Toluene, 20 μM sample), 0.07. Further, the ε in the series “photophysical properties” (setting [4]) is reported as 8 600 M^−1cm^−1; in “photophysical properties” (Acetone, 20 μM sample) it was 8 600 M^−1cm^−1; in “photophysical properties” (CH2Cl2, 20 μM sample), 9 300 M^−1cm^−1; in “photophysical properties” (MeOH, 20 μM sample) it was 8 500 M^−1cm^−1; in the series “photophysical properties” (Toluene, 20 μM sample) it was 9 800 M^−1cm^−1. The λmax in “photophysical properties” (setting [4]) is recorded as 404 nm; in the series “photophysical properties” (Acetone, 20 μM sample) it was 403 nm; in the series “photophysical properties” (CH2Cl2, 20 μM sample) it was 408 nm; in “photophysical properties” (MeOH, 20 μM sample) it was 403 nm; in “photophysical properties” (Toluene, 20 μM sample), 406 nm. In addition, the λemi in “photophysical properties” (setting [4]) is 491 nm; in the series “photophysical properties” (Acetone, 20 μM sample), 504 nm; in “photophysical properties” (CH2Cl2, 20 μM sample), 497 nm; in “photophysical properties” (MeOH, 20 μM sample), 493 nm; in the series “photophysical properties” (Toluene, 20 μM sample), 500 nm. The solubility in solvents result in the series “solubility” was “soluble in a variety of solvents”. The cell membrane permeability entry in the series with HeLa cells [3] was “membrane permeable”.
